Data as given in paper PMC3578425 (Pharmacological research : the official journal of the …, 2010).
Where “and” joins values, the source holds several entries; their conditions need not be identical. Identical values can stand only once. Entries after “also recorded” stand apart in the source; their conditions may differ. Like-named read-outs stand apart in the source and are kept apart here.

Experiments:
[1] = target: P2Y1 receptors on mouse platelets (Mus musculus, UniProt P49650); assay: [125I]MRS2500 binding assay with intact washed mouse platelets
In short: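 Mouse washed platelets were prepared by differential centrifugation in Tyrode's buffer, pH 7.3, with 0.35% human serum albumin and apyrase (0.02 U/ml), held at 150,000 platelets/μl at 37°C. Platelet suspension (400 μl in 0.5 ml) was incubated 5 min with [125I]MRS2500 at 20°C or 37°C, with or without competitors. Samples were filtered on GF/C, washed five times with ice-cold buffer, and gamma-counted. Nonspecific binding was defined with 10 μM MRS2179.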

[2] = system: platelets isolated from P2Y1(−/−) mice; assay: [125I]MRS2500 binding to platelets isolated from P2Y1; parameters: species or system mouse
[3] = target: P2Y1 receptors on human platelets (Homo sapiens, UniProt P47900); assay: [125I]MRS2500 binding assay with intact washed human platelets; settings: for effect on [125I]MRS2500 binding: competing drug up to 100 μM
human P2Y1 receptor = human P2Y1 receptor (Homo sapiens, UniProt P47900); type: binding; settings: for Ki: read-out: Ki, inhibition of [125I]MRS2500 binding, competition curves
P2Y1 receptor = settings: read-out: Kd for the P2Y1 receptor; cited from earlier work
[4] = system: membranes from wild-type insect cells (empty vector-infected Sf9); assay: [125I]MRS2500 binding to membranes from empty vector-infected; settings: wide range of membrane concentrations; nonspecific defined with 30 μM 2MeSADP
[5] = wild-type mouse platelets, 10 μM competitor
[6] = P2Y1 receptor-expressing Sf9 membranes
[7] = read-out: Ki, inhibition of [125I]MRS2500 binding, human platelets, competition
[8] = approximately 0.3 nM [125I]MRS2500, 300 ng membranes, data not shown
[9] = human platelets, 37°C, data not shown

P2Y1 receptors on mouse platelets, sequence (P49650 whole entry): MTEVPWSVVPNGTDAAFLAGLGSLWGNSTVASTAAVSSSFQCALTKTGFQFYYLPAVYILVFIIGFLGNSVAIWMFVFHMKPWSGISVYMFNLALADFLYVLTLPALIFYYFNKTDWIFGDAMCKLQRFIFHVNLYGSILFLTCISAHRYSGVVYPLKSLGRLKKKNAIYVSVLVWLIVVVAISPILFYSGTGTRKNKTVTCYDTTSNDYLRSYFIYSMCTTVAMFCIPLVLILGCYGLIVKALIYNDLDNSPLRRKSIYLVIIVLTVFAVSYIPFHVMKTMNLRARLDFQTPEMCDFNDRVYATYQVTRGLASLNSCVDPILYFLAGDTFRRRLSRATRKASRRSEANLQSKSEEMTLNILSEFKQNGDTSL
P2Y1 receptors on human platelets, sequence (P47900 whole entry): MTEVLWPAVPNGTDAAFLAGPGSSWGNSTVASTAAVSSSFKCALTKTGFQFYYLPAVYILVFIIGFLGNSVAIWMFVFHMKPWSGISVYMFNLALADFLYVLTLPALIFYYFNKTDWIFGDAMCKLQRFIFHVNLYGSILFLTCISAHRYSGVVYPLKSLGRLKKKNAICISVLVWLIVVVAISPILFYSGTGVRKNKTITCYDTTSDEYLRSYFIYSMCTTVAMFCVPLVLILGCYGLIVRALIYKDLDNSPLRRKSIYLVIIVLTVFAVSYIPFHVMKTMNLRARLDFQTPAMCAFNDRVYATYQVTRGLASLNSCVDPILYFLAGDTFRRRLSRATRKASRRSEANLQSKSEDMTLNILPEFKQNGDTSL
human P2Y1 receptor, sequence (P47900 whole entry): as above

## CSc1nc(N)c2ncn([C@@H]3O[C@H](COP(=O)(O)OP(=O)(O)O)[C@@H](O)[C@H]3O)c2n1 [2MeSADP, 2-methylthio-adenosine 5′-diphosphate, reference compound]
[1]; [5]
  effect on [125I]MRS2500 binding: inhibited
[2]; high concentration of competitor
  effect on residual [125I]MRS2500 binding: not inhibited

## Nc1ncnc2c1ncn2[C@@H]1O[C@H](COP(=O)(O)CP(=O)(O)OP(=O)(O)O)[C@@H](O)[C@H]1O [!!MeATP, reference compound]
[3]; human platelets
  effect on [125I]MRS2500 binding: Little effect

## Nc1ncnc2c1ncn2[C@@H]1O[C@H](COP(=O)(O)OP(O)(O)=S)[C@@H](O)[C@H]1O [ADP!S, reference compound]
Human P2Y1 receptor; [6]
  Ki: 1750 ± 750 nM

## Nc1ncnc2c1ncn2[C@@H]1O[C@H](COP(=O)(O)OP(=O)(O)O)[C@@H](O)[C@H]1O [ADP, reference compound]
Human P2Y1 receptor; [6]
  Ki: 625 ± 37 nM
[3]; [7]
  Ki: 15400 ± 9000 nM
[1]; wild-type mouse platelets, 100 μM competitor
  effect on [125I]MRS2500 binding: inhibited

## CSCCNc1nc(SCCC(F)(F)F)nc2c1ncn2[C@@H]1O[C@H](COP(=O)(O)OP(=O)(O)C(Cl)(Cl)P(=O)(O)O)[C@@H](O)[C@H]1O [ARC-69931MX, [dichloro-[[[(2R,3S,4R,5R)-3,4-dihydroxy-5-[6-(2-methylsulfanylethylamino)-2-(3,3,3-trifluoropropylsulfanyl)purin-9-yl]oxolan-2-yl]methoxy-hydroxyphosphoryl]oxy-hydroxyphosphoryl]methyl]phosphonic acid, reference compound]
[3]; human platelets
  effect on [125I]MRS2500 binding: Little effect
[1]; [5]
  effect on [125I]MRS2500 binding: no effect

## CNc1ncnc2c1ncn2[C@H]1C[C@H](OP(=O)(O)O)[C@@H](COP(=O)(O)O)O1 [MRS2179]
[3]
  Ki: 72.5 ± 17 nM
[1]; [5]
  effect on [125I]MRS2500 binding: inhibited
P2Y1 receptor
  Kd: ~100 nM

## CNc1nc(Cl)nc2c1ncn2[C@H]1C[C@H](OP(=O)(O)O)[C@]2(COP(=O)(O)O)C[C@H]12 [MRS2279, 2-chloro-N^6-methyl-(N)-methanocarba-2′-deoxyadenosine-3′,5′-bisphosphate]
P2Y1 receptor
  Kd: ~10 nM

## CSc1nc(N)c2ncn([C@H]3[C@H](O)[C@H](O)[C@@]4(COP(=O)(O)OP(=O)(O)O)C[C@H]34)c2n1 [MRS2365, (1′S,2′R,3′S,4′R,5′S)-4-[(6-amino-2-methylthio-9H-purin-9-yl)-1-diphosphoryloxymethyl]bicyclo[3.1.0]hexane-2,3-diol]
[1]; [5]
  effect on [125I]MRS2500 binding: inhibited

## CNc1nc(I)nc2c1ncn2[C@H]1C[C@H](OP(=O)(O)O)[C@]2(COP(=O)(O)O)C[C@H]12 [MRS2500, 2-iodo-N^6-methyl-(N)-methanocarba-2′-deoxyadenosine 3′,5′-bisphosphate]
[3]; [7]
  Ki: 1.2 ± 0.15 nM

## O=c1ccn([C@@H]2O[C@H](COP(=O)(O)OP(=O)(O)OP(=O)(O)O)[C@@H](O)[C@H]2O)c(=O)[nH]1 [UTP, reference compound]
Human P2Y1 receptor; concentrations up to 30 μM
  effect on [125I]MRS2500 binding: no effect

## CNc1nc(I)nc2c1ncn2[C@H]1C[C@H](OP(=O)(O)O)[C@]2(COP(=O)(O)O)C[C@H]12 [[^125I]MRS2500, 2-iodo-N^6-methyl-(N)-methanocarba-2′-deoxyadenosine-3′,5′-bisphosphate]
Human P2Y1 receptor; [8]
  time steady-state binding was maintained: at least 40 min
  time to steady state binding: ≤ 20 min
Human P2Y1 receptor; read-out: Kd, saturation binding of [125I]MRS2500, P2Y1 receptor-expressing Sf9 membranes, 4°C, one-site binding
  Kd: 1.1 ± 0.3 nM
Human P2Y1 receptor; saturation binding of [125I]MRS2500
  Bmax for P2Y1 receptor expression in Sf9 cells: 13.3 ± 2.2 pmol/mg membrane protein
[3]; human platelets, 20°C, data not shown
  Bmax (binding sites): 147 sites/platelet
[3]; human platelets, 37°C
  Bmax: 151 sites/platelet and 151 ± 1 sites/platelet
[3]; [9]
  time binding was stable: at least 15 min
  time to apparent steady state binding: 60 to 90 s
[3]; intact washed platelets (human or mouse), 20°C or 37°C
  time to steady state binding: ≤ 5 min
[3]; read-out: Kd, saturation binding of [125I]MRS2500, human platelets, 37°C
  Kd: 0.61 nM
[1]; mouse platelets, 20°C, data not shown
  Bmax: 253 sites/platelet
[1]; read-out: Kd, saturation binding of [125I]MRS2500, mouse platelets, 20°C, data not shown
  Kd: 0.5 nM
[1]; wild-type mouse platelets, 37°C
  Bmax: 229 sites/platelet and 229 ± 23 sites/platelet
[4]
  specific binding of radioligand: did not specifically bind; also recorded: no specific binding
[2]
  specific binding of [125I]MRS2500: not observed
